Where a SMILES comes first, the peptide text is derived from it. Bridges are numbered along the chain shown (N, C = ends).
How the values were obtained:
[1] = target: Nicotinic acetylcholine receptor alpha6/alpha3/beta4 (Homo sapiens, UniProt P30926+P32297+Q15825); format: cell-based, Oocyte
[2] = target: Neuronal acetylcholine receptor; alpha2/beta2 (Rattus norvegicus, UniProt P12389+P12390); experiment: Inhibition of rat alpha2beta2 nAChR expressed in Xenopus laevis oocytes assessed as inhibition of acetylcholine-induced current response by two-electrode voltage-clamp method; format: cell-based, Oocyte
Chain of Neuronal acetylcholine receptor; alpha2/beta2 (Rattus norvegicus, UniProt P12389+P12390) (P12389 whole entry, the tested form may be a part): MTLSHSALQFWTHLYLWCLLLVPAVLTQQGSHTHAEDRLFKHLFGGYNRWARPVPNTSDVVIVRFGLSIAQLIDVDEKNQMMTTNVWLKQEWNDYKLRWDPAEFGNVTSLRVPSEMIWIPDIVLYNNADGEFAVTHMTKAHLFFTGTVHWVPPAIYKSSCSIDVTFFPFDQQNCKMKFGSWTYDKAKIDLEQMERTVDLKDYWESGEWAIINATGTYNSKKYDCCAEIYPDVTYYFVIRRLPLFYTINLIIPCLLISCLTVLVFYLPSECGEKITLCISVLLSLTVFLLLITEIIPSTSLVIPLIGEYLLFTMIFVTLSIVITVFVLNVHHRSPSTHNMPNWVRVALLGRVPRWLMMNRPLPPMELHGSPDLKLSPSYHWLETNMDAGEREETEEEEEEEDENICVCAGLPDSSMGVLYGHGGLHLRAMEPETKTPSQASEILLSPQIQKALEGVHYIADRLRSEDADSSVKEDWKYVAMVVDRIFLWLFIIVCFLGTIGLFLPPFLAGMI
Chain of Neuronal acetylcholine receptor; alpha2/beta2 (Rattus norvegicus, UniProt P12389+P12390) (P12390 whole entry, the tested form may be a part): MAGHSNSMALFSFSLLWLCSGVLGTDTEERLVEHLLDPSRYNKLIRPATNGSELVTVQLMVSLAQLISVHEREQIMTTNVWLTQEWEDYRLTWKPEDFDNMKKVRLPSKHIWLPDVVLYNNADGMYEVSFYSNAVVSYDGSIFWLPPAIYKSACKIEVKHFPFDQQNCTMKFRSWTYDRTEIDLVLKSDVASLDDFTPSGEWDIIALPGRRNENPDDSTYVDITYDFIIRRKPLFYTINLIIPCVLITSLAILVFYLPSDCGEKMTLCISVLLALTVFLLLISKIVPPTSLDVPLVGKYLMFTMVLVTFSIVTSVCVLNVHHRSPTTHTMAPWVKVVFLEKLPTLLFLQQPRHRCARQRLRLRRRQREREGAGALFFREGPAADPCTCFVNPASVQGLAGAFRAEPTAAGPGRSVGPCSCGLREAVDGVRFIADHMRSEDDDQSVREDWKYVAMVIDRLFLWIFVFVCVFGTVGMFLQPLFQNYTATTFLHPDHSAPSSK
Outline: (§1)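 Two-electrode voltage clamp of stage IV–V oocytes 1–5 days after equal-ratio cRNA injection; ACh 100 μM (β2-containing subtypes, α9α10), 1 s every 60 s in frog saline. Peptide perfused up to 1 μM, responses normalized to mean of three control responses; above 1 μM, 5 min static bath. IC50 with 95% CI; n = oocytes.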

Rattus norvegicus [3] = species on record: Rattus norvegicus; experiment: Selectivity ratio of IC50 for rat alpha4beta4 nAChR to IC50 for rat alpha6/alpha3beta4 nAChR
Outline: (§2)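 Ratio of each subtype's IC50, from TEVC inhibition of ACh-evoked currents in X. laevis oocytes, to the IC50 at the same species' α6/α3β4 nAChR; IC50 values with 95% CI, n = number of oocytes.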

Homo sapiens [4] = species on record: Homo sapiens; experiment: Selectivity ratio of IC50 for human alpha4beta2 nAChR to IC50 for human alpha6/alpha3beta4 nAChR
Outline: as §2

[5] = target: Nicotinic acetylcholine receptor alpha6/alpha3/beta4 (Rattus norvegicus, UniProt P04757+P12392+P43143); format: cell-based, Oocyte
[6] = target: Neuronal acetylcholine receptor; alpha9/alpha10 (Homo sapiens, UniProt Q9GZZ6+Q9UGM1); experiment: Inhibition of human alpha9alpha10 nAChR expressed in Xenopus laevis oocytes assessed as inhibition of acetylcholine-induced current response by two-electrode voltage-clamp method; format: cell-based, Oocyte
Outline: as §1

[7] = target: Neuronal acetylcholine receptor; alpha9/alpha10 (Homo sapiens) (UniProt Q9UGM1+Q9GZZ6); experiment: Inhibition of human alpha9alpha10 nAChR expressed in Xenopus laevis oocytes assessed as inhibition of acetylcholine-induced current response at 10 uM by two-electrode voltage-clamp method relative to control; format: cell-based; conditions: Oocyte
Outline: (§3)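 Oocytes (stage IV–V) injected with equal-ratio cRNAs of cloned subunits; TEVC 1–5 days post-injection. ACh 100 μM for β2-containing and α9α10 subtypes, 1 s pulses every 60 s. Peptide 10 μM in 5 min static bath; response normalized to ACh response after 5 min control-saline bath; mean ± SD, n = 4.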

[8] = target: Neuronal acetylcholine receptor; alpha2/beta2 (Homo sapiens, UniProt P17787+Q15822); experiment: Inhibition of human alpha2beta2 nAChR expressed in Xenopus laevis oocytes assessed as inhibition of acetylcholine-induced current response at 10 uM by two-electrode voltage-clamp method relative to control; format: cell-based; conditions: Oocyte
Outline: as §3

[9] = target: Neuronal acetylcholine receptor; alpha2/beta2 (Rattus norvegicus) (UniProt P12389+P12390); experiment: Inhibition of rat alpha2beta2 nAChR expressed in Xenopus laevis oocytes assessed as inhibition of acetylcholine-induced current response at 10 uM by two-electrode voltage-clamp method relative to control; format: cell-based; conditions: Oocyte
Outline: as §3

[10] = target: Neuronal acetylcholine receptor subunit alpha-7 (Homo sapiens, UniProt P36544); experiment: Inhibition of human alpha7 nAChR expressed in Xenopus laevis oocytes assessed as inhibition of acetylcholine-induced current response at 10 uM by two-electrode voltage-clamp method relative to control; format: cell-based; conditions: Oocyte
Chain of Neuronal acetylcholine receptor subunit alpha-7 (Homo sapiens, UniProt P36544) (P36544 whole entry): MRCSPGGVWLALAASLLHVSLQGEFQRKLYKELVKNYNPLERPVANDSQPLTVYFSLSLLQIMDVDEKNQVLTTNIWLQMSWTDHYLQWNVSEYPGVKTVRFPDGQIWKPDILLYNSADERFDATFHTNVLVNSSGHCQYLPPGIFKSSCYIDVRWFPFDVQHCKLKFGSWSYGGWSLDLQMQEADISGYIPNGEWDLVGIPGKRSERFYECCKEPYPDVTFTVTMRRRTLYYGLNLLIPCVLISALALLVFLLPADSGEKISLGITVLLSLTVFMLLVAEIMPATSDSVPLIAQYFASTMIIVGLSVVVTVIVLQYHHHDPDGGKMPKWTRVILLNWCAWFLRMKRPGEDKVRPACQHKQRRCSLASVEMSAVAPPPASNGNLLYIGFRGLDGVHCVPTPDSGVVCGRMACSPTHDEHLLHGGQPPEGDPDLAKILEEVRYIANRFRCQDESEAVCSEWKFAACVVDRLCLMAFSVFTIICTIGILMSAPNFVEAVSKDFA
Outline: (§4)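 Stage IV–V X. laevis oocytes expressing equal-ratio cRNAs of α2β4, α3β4, α4β4 or α7 subunits; TEVC 1–5 days after injection. ACh 300 μM, 1 s at 60 s intervals. 10 μM peptide as 5 min static bath, normalized to ACh response after 5 min bath of control saline; mean ± SD, n = 4.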

[11] = target: Neuronal acetylcholine receptor; alpha3/alpha6/beta2/beta3 (Homo sapiens, UniProt P17787+P32297+Q05901+Q15825); experiment: Inhibition of human alpha6/alpha3beta2beta3 nAChR expressed in Xenopus laevis oocytes assessed as inhibition of acetylcholine-induced current response by two-electrode voltage-clamp method; format: cell-based, Oocyte
Outline: as §1

Homo sapiens [12] = species on record: Homo sapiens; experiment: Selectivity ratio of IC50 for human alpha1beta1deltaepsilon nAChR to IC50 for human alpha6/alpha3beta4 nAChR
Outline: as §2

[13] = target: Neuronal acetylcholine receptor; alpha2/beta4 (Homo sapiens, UniProt P30926+Q15822); experiment: Inhibition of human alpha2beta4 nAChR expressed in Xenopus laevis oocytes assessed as inhibition of acetylcholine-induced current response by two-electrode voltage-clamp method; format: cell-based, Oocyte
Outline: (§5)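 TEVC on stage IV–V oocytes 1–5 days after equal-ratio cRNA injection (α2β4, α3β4, α4β4, α7). ACh 300 μM, 1 s pulses at 60 s intervals under frog saline perfusion. Peptide perfused to 1 μM, normalized to average of three control responses; higher concentrations by 5 min static bath. IC50 with 95% CI, n oocytes.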

[14] = target: Neuronal acetylcholine receptor subunit alpha-6/alpha-3 (Homo sapiens) (UniProt P32297+Q15825); experiment: Inhibition of human alpha6beta4 nAChR expressed in Xenopus laevis oocytes assessed as recovery of acethylcholine-evoked currents at 10 uM treated for 10 mins followed by compound washout by two-electrode voltage-clamp method relative to control; format: cell-based; design: scale not given: the % may be the effect or the level left; conditions: Oocyte
Homo sapiens [15] = species on record: Homo sapiens; experiment: Selectivity ratio of IC50 for human alpha2beta2 nAChR to IC50 for human alpha6/alpha3beta4 nAChR
Outline: as §2

[16] = target: Neuronal acetylcholine receptor subunit alpha-7 (Rattus norvegicus, UniProt Q05941); format: cell-based, Oocyte
Chain of Neuronal acetylcholine receptor subunit alpha-7 (Rattus norvegicus, UniProt Q05941) (Q05941 whole entry): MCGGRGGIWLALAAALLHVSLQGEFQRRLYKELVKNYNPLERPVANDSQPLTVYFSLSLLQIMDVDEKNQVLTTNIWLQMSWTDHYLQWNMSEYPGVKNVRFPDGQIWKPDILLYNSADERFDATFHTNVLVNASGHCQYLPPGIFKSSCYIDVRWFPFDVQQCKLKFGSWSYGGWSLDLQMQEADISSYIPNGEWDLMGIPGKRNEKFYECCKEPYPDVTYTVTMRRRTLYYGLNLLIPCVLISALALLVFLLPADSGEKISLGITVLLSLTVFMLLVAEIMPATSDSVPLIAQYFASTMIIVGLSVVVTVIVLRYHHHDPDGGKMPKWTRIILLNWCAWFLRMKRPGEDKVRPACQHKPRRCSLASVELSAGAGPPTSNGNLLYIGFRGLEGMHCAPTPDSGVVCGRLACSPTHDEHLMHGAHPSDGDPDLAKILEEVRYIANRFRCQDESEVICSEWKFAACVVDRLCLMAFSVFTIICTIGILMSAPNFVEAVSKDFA

[17] = target: Neuronal acetylcholine receptor subunit alpha-7 (Rattus norvegicus) (UniProt Q05941); experiment: Inhibition of rat alpha7 nAChR expressed in Xenopus laevis oocytes assessed as inhibition of acetylcholine-induced current response at 10 uM by two-electrode voltage-clamp method relative to control; format: cell-based; conditions: Oocyte
Chain of Neuronal acetylcholine receptor subunit alpha-7 (Rattus norvegicus) (Q05941 whole entry): as above
Outline: as §4

Rattus norvegicus [18] = species on record: Rattus norvegicus; experiment: Selectivity ratio of IC50 for rat alpha6/alpha3beta2beta3 nAChR to IC50 for rat alpha6/alpha3beta4 nAChR
Outline: as §2

[19] = target: Neuronal acetylcholine receptor; alpha4/beta2 (Rattus norvegicus, UniProt P09483+P12390); format: cell-based, Oocyte
Chain of Neuronal acetylcholine receptor; alpha4/beta2 (P09483 whole entry): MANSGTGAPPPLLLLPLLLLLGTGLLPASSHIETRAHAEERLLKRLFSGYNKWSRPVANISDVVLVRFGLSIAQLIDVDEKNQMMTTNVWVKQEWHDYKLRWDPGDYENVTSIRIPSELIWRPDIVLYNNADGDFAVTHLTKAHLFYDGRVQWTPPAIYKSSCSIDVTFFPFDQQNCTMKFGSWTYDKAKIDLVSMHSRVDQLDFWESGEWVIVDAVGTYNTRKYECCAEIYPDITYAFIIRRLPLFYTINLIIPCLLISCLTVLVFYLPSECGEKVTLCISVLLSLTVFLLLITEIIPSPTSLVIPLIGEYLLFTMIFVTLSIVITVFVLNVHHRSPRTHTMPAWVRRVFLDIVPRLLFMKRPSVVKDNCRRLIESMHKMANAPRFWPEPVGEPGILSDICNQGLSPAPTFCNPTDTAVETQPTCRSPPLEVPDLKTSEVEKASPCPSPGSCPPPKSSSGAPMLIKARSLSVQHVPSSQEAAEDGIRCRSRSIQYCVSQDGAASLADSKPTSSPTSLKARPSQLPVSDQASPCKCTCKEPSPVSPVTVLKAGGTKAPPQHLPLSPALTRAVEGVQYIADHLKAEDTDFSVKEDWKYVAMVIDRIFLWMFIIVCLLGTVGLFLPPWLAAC
Chain of Neuronal acetylcholine receptor; alpha4/beta2 (P12390 whole entry): as the sequence (P12390 whole entry, the tested form may be a part) above

[20] = target: Neuronal acetylcholine receptor; alpha3/beta4 (Rattus norvegicus, UniProt P04757+P12392); format: cell-based, Oocyte
Chain of Neuronal acetylcholine receptor; alpha3/beta4 (P04757 whole entry): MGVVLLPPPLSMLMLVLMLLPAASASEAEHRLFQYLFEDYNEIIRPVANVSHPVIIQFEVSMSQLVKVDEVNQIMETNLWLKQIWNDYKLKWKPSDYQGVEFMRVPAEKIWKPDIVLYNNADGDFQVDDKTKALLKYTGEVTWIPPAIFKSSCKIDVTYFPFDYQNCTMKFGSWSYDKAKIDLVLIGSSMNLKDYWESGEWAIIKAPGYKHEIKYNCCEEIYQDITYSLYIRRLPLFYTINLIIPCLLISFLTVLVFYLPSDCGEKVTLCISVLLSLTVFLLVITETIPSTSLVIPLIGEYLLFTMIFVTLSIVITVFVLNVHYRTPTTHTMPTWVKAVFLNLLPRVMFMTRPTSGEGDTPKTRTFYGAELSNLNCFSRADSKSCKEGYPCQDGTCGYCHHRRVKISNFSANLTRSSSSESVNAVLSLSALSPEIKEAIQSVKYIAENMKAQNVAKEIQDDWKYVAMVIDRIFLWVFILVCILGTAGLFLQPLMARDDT
Chain of Neuronal acetylcholine receptor; alpha3/beta4 (P12392 whole entry): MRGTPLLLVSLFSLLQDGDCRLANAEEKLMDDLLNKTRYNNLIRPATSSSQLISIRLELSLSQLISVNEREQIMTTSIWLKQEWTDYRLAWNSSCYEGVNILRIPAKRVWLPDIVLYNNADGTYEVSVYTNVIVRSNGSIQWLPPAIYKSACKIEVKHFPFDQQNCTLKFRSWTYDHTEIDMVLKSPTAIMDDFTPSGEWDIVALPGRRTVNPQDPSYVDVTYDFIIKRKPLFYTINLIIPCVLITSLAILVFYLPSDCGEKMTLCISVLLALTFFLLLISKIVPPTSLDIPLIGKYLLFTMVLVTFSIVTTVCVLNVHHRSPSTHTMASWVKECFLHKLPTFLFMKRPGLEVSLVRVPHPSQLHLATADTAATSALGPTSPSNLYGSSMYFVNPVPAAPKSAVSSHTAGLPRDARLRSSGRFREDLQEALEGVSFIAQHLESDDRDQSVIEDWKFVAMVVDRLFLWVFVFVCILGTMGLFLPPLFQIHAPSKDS

[21] = target: Neuronal acetylcholine receptor; alpha3/beta2 (Homo sapiens, UniProt P17787+P32297); experiment: Inhibition of human alpha3beta2 nAChR expressed in Xenopus laevis oocytes assessed as inhibition of acetylcholine-induced current response by two-electrode voltage-clamp method; format: cell-based, Oocyte
Outline: as §1

Homo sapiens [22] = species on record: Homo sapiens; experiment: Selectivity ratio of IC50 for human alpha3beta4 nAChR to IC50 for human alpha6/alpha3beta4 nAChR
Outline: as §2

[23] = Inhibition of human alpha4beta4 nAChR expressed in Xenopus laevis oocytes assessed as inhibition of acetylcholine-induced current response by two-electrode voltage-clamp method; format: cell-based; conditions: Oocyte
Outline: as §5

Rattus norvegicus [24] = species on record: Rattus norvegicus; experiment: Selectivity ratio of IC50 for rat alpha3beta2 nAChR to IC50 for rat alpha6/alpha3beta4 nAChR
Outline: as §2

Homo sapiens [25] = species on record: Homo sapiens; experiment: Selectivity ratio of IC50 for human alpha2beta4 nAChR to IC50 for human alpha6/alpha3beta4 nAChR
Outline: as §2

CC[C@H](C)[C@@H]1NC(=O)[C@H](CCC(=O)O)NC(=O)[C@@H]2CCCN2C(=O)[C@H](Cc2cnc[nH]2)NC(=O)[C@H](CC(N)=O)NC(=O)[C@H](C(C)C)NC(=O)[C@H](CC(N)=O)NC(=O)[C@@H]2CSSC[C@H](NC(=O)CN)C(=O)N[C@@H](CSSC[C@@H](C(N)=O)NC1=O)C(=O)N[C@@H](CO)C(=O)N[C@@H](Cc1cnc[nH]1)C(=O)N1CCC[C@H]1C(=O)N[C@@H](C(C)C)C(=O)N2 (H-GCCSHPVCNVNHPEIC-NH2; disulfide 2-8, 3-16)
IC50 [1]: 0.2 nM
IC50 [2]: > 10 µM
Ratio IC50 (Rattus norvegicus [3]): > 20000
Ratio IC50 (Homo sapiens [4]): > 10000
IC50 [5]: 0.48 nM
IC50 [6]: > 10 µM
inhibition [7]: 76%
inhibition [8]: 95%
inhibition [9]: 98%
inhibition [10]: 89%
IC50 [11]: 135 nM
Ratio IC50 (Homo sapiens [12]): > 50000
IC50 [13]: > 10 µM
Activity [14]: 2%
Ratio IC50 (Homo sapiens [15]): > 50000
IC50 [16]: > 10 µM
inhibition [17]: 82%
Ratio IC50 (Rattus norvegicus [18]): 227
IC50 [19]: > 10 µM
IC50 [20]: 230 nM
IC50 [21]: > 10 µM
Ratio IC50 (Homo sapiens [22]): 895
IC50 [23]: 4.01 µM
Ratio IC50 (Rattus norvegicus [24]): > 20000
Ratio IC50 (Homo sapiens [25]): > 50000
